Screens: PubChem BioAssay, several laboratories
A selection: hits, their analogues and other compounds. The true share with any hit is near 0.97%.
Dynein cargo inh – blocks dynein driven cargo transport along microtubules. 3617.4 mouse cells, GR-EGFP nuclear translocation imaging; test concentration mostly 20 µM; stimulated with dexamethasone, 1 µM; hits give low values. z-score, hits read low. 220,000 compounds, 0.47% hits;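 active = plate z-score of nuclear minus cytoplasmic receptor signal below a set negative limit, without overly bright fluorescence or cell loss, cut at about -3.5 in these data, passing the limit was not always enough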;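 also: z-score of nuclear minus cytoplasmic ring GR-EGFP intensity difference per well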
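Buffer or medium: tet-free, stripped-serum medium; Also added: dexamethasone, 1.0 µM final; Technique: high-content fluorescence imaging after fixation; Times: 48 h induction, 1 h compound, 30 min dex at 37 °C; Read-out: per-cell GR-EGFP intensity, nucleus versus surrounding cytoplasmic ring, well-averaged.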
MDM2 E3 inh – Mdm2 E3 ligase (human) inhibition; Q00987; cell-based MDM2 ubiquitination luciferase reporter, 2 h; 0 = plate control, 100 = twice control, blank-subtracted; signal enhancement, % at 5 µM; AID 1230; 210,000 compounds, 0.11% hits;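 active = signal enhancement of 30% or more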;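 also: luminescence tracks abundance of the self-degrading MDM2-luciferase fusion protein; higher signal means inhibition of MDM2 E3 ligase activity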
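Test system: mammalian cells stably expressing self-ubiquitinating, self-degrading MDM2 E3–luciferase fusion; Amount: 2000 cells in each well; Medium: DMEM; Schedule: 4 h settle plus 2 h compound, 37 °C; Technique: SteadyLite luciferase luminescence after 15 min room-temperature reagent incubation; Benchmarks: plate control and blank wells.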
Beta2AR agonist – agonists of human beta-2 adrenergic receptor inducing internalization; 340,000 compounds, 0.43% hits; P07550; response, % (test concentration not listed); AID 504454; Am2.2-beta2AR cells, FAP receptor internalization, flow cytometry;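 active = response above a set limit, near 3 SD of response in nonfluorescent compounds, cut at about 42% in these data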
Target sequence (P07550 whole entry, looked up): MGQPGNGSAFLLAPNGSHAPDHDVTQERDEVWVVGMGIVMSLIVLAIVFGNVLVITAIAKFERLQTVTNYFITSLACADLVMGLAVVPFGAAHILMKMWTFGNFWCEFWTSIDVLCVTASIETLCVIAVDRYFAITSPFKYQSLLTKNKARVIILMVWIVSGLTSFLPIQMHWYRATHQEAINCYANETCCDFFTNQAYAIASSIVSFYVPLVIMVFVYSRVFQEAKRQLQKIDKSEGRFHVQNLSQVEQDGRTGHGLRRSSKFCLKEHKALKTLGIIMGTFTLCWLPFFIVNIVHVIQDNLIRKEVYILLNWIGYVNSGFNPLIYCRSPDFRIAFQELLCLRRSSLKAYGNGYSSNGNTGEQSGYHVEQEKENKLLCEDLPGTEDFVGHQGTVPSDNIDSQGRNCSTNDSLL
TNF necrop inh – TNF-alpha cell death inhibition in Jurkat FADD-/- cells. AID 463075. activation (protection from cell death), % at 10 µM. Jurkat FADD-/- TNF necroptosis rescue, ATP luminescence, 24 h; 0 = TNF only, 100 = no-TNF cells. 220,000 compounds, 0.068% hits;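 active = activation, meaning protection from cell death, of at least 50% relative to plate controls; inactive = activation below 50%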;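 also: necroptosis triggered by 40 ng/mL TNF-alpha added together with compound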
zVAD death inh – blocks zVAD induced death of L929 cells | L929 zVAD necroptosis rescue, ATP luminescence, 24 h; with zVAD 60 µM | 220,000 compounds, 0.38% hits | viability rescue, % at 10 µM | AID 1377;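 active = activation, scaled between plate controls, above about 75%, limit read from the data; inactive = activation under that limit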
Beta2AR ag CP1 – human beta-2 adrenergic receptor agonism, cherry pick. AID 540358. 1,100 compounds, 25% hits. shares compounds with Beta2AR agonist. Am2.2-beta2AR cells, FAP surface receptor, flow cytometry; hits give low values. percent response (surface receptor), % at 10 µM;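 active = surface receptor percent response at or below 58%, roughly 3 SD from nonfluorescent compounds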
B2AR FAP counter – counter-screen for beta-2AR agonists: fluorescence in Am2.2 cells | shares compounds with Beta2AR agonist | FAP fluorogen flow cytometry, fluorescence counterscreen; hits give low values | 1,100 tested, under 10 active | calls only at 10 µM;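 active = percent response below a set limit in fluorescence channel 1 and below 50% in channel 8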
Numbers stand for hits; – = inactive; · = no result given; ! = a repeat was not active.

SMILES	Dynein cargo inh	MDM2 E3 inh	Beta2AR agonist	TNF necrop inh	zVAD death inh	Beta2AR ag CP1	B2AR FAP counter
O=C(NCCNC(=O)Nc1ccc(Cl)cc1)Nc1ccc(Cl)cc1	·	·	–	·	·	·	·
CSc1ccc2c(c1)C(N1CCN(C)CC1)Cc1ccccc1S2 (stereo unspecified)	–	–	60.5!	–	–	–	–
COCc1nnc(NC(=O)C(C)C)s1	–	–	52.9	–	–	–	–
CC(C)(C(=O)N[C@H](CO)c1ccccc1)C(=O)N[C@H](CO)c1ccccc1	·	·	–	·	·	·	·
CCCn1nnc(NC(=O)/C=C/c2ccccc2)n1	–	–	–	–	–	·	·
Cc1cc(C)nc(NC(=O)c2cc(-c3ccc4c(c3)OCO4)nc3ccccc23)c1	·	·	–	·	·	·	·
COc1nc(Cl)cn(-c2ccc(C)cc2)c1=O	–	–	–	–	–	·	·
COc1cccc(OC)c1C(=O)Nc1ccc(NC(=O)c2ccco2)cc1	–	–	–	–	–	–	–
COc1ccc(/C=C(/NC(=O)c2ccccc2)C(=O)N2CCCCC2)cc1OC	·	·	–	·	·	·	·
COc1ccccc1N(CC(=O)NC(C)(C)C)C(=O)CCC(=O)Nc1ccccn1	·	·	–	·	·	·	·
Cc1ccc(Sc2ncccc2C(=O)NCC(c2ccc(F)cc2)N2CCOCC2)c(C)c1 (stereo unspecified)	·	·	47	·	·	–	–
Oc1c(CNc2ccccc2)cc(COCc2ccccc2)c2cccnc12	·	·	–	·	·	·	·
Cc1cc(C)n(C(=O)CCCC(=O)n2nc(C)cc2C)n1	–	–	54	–	–	–	–
CCCCCCCCCCOC(=O)Cn1c(COc2ccccc2)[n+](C)c2ccccc21	·	·	–	·	·	·	·
CCCCCCCCCCOC(=O)Cn1c(COc2ccccc2C)[n+](C)c2ccccc21	·	·	68.3	·	·	–	–
COc1cccc(NC2c3ccccc3C(=O)N2Cc2ccco2)c1 (stereo unspecified)	–	–	68.7	–	–	–	–
O=C(Nc1ccccc1)c1ccccc1CCc1ccccc1	–	–	–	–	–	45.7	–
CCCCNC(C(=O)Nc1cccc(S(=O)(=O)N2CCOCC2)c1)c1ccccc1 (stereo unspecified)	–	–	–	–	–	·	·
COc1ccccc1CCC(=O)Nc1cccc(S(=O)(=O)N2CCCCCC2)c1	·	·	54	·	·	10	–
CC(C)Nc1ccc(Nc2ccnc3cc4ccccc4cc23)cc1	–	–	80	–	–	–	–
O=C(CSC(=S)N1CCSCC1)c1ccccc1	–	–	–	–	–	·	·
O=C(CSCc1ccc(Cl)cc1Cl)Nc1nccs1	–	–	53.9	–	·	–	–
CCN(CC(=O)Nc1ccccc1C(F)(F)F)C(=O)CCc1ccccc1	·	·	–	·	·	·	·
CCOC(=O)CSC1=C(C#N)C(c2ccc(C)o2)CC(=O)N1 (stereo unspecified)	–	–	52.1	–	–	–	–
Cc1ccc(CNc2nc(-c3cccnc3)nc3ccccc23)cc1	·	·	–	·	·	–	–
SMILES	Dynein cargo inh	MDM2 E3 inh	Beta2AR agonist	TNF necrop inh	zVAD death inh	Beta2AR ag CP1	B2AR FAP counter
CCCc1nnc(NC(=O)Nc2ccc(OC)cc2)s1	–	–	–	–	–	·	·
O=C(Nc1ccc2oc(-c3ccccc3F)nc2c1)c1ccc2c(c1)OCCO2	–	–	–	–	–	–	–
Cn1c(SC2=CS(=O)(=O)c3ccccc32)nc2ccccc21	–	–	73.8	–	–	–	–
CCN(CC)c1nc(SCCOC(=O)Nc2ccccc2)nc(N(CC)CC)n1	–	–	43.9	–	–	–	–
COc1ccc(OCC(=O)Nc2ccc(S(=O)(=O)N3CCCCCC3)cc2)cc1	–	–	–	–	–	·	·
COc1ccc(Cl)cc1NS(=O)(=O)N1CCOCC1	·	·	50.5	·	·	–	–
CC1=NN(C(N)=S)C(=O)C1N=Nc1ccc(F)cc1 (stereo unspecified)	·	·	–	·	·	48.8	–
CC(=O)NC(Cc1cc(C)ccc1C)C(=O)N1CCN(C(=O)c2ccccc2Br)CC1 (stereo unspecified)	–	–	–	–	–	·	·
Cc1ccc2nc(N(CCCN(C)C)C(=O)c3ccc(Br)s3)sc2c1	–	–	54.1	–	–	–	–
Clc1ccccc1C(c1ccccc1)(c1ccccc1)n1ccnc1	–	–	51.5	–	–	29.9	–
COC(=O)CSCC(=O)Nc1nnc(-c2cccc(C)c2)s1	–	–	–	–	–	·	·
O=C(NNS(=O)(=O)c1ccc(CCCl)cc1)C(O)(c1ccccc1)c1ccccc1	–	–	–	–	–	·	·
NC(=O)CC(NC(=O)c1cccc(Br)c1)c1ccc(N2CCN(c3ccccn3)CC2)c([N+](=O)[O-])c1 (stereo unspecified)	·	·	96.9	·	·	14.2	–
CC(NC(=O)C1CCCN1S(=O)(=O)c1cccc2cccnc12)c1ccccc1 (stereo unspecified)	–	–	56.1	–	–	–	–
Fc1ccc(-c2onc3ccc(C4OCCO4)cc23)cc1	–	–	–	–	–	·	·
NC(=O)CC(NC(=O)c1ccc(Br)cc1)c1ccc(N2CCN(c3ccccn3)CC2)c([N+](=O)[O-])c1 (stereo unspecified)	–	–	98.2	–	–	14.5	–
O=C1Nc2ccccc2C1c1ncc(C(F)(F)F)cc1Cl (stereo unspecified)	·	·	–	·	·	·	·
NS(=O)(=O)c1ccc(CNc2nc(-c3cccnc3)nc3ccccc23)cc1	·	·	–	·	·	–	–
CCOC(=O)N1CCN(S(=O)(=O)c2c[nH]c(C(=O)OC)c2)CC1	·	·	–	·	·	·	·
COC(=O)c1ccc(C(=O)OC)c(NC(=O)CSc2cccc[n+]2[O-])c1	–	–	–	–	–	–	–
CCC(CC)C(=O)Nc1cc(OC)c(OC)cc1C(=O)O	–	–	92.4	–	–	–	–
C=CCOc1ccc(CNn2nnnc2N)cc1	–	–	–	–	–	·	·
CCCCn1c(=N)n(CC(O)COc2cccc(C)c2)c2ccccc21 (stereo unspecified)	–	–	46	–	–	–	–
CC(C)Oc1cccc(C(=O)Nc2ccc(NC(=O)c3ccco3)cc2)c1	–	–	–	–	–	–	–
O=C1CCC(/C=C/c2ccccc2)=NN1Cc1ccc(Cl)c(Cl)c1	–	·	–	–	–	·	·
COc1ccccc1-c1nnc(SCC(=O)NC2CCS(=O)(=O)C2)n1N (stereo unspecified)	–	–	–	–	–	·	·
